Legend:
[1] = system: serum calcium; experiment: Serum calcium; assay type: in vivo, human; details: for Serum-corrected calcium Cmax, mean / Serum-corrected calcium tmax, mean / Serum-corrected calcium AUC0-tlast, geom. mean / Serum-corrected calcium Cmax, geom. mean / Serum-corrected calcium AUC0-tlast, median / Serum-corrected calcium Cmax, median / Serum-corrected calcium tmax, median: single 20 μg/80 μL s.c. injection, healthy women, N = 53; for Serum-corrected calcium Cmax, mean / Serum-corrected calcium tmax, mean: arithmetic mean; for Serum-corrected calcium AUC0-tlast, geom. mean / Serum-corrected calcium Cmax, geom. mean: geometric mean
Procedure, shortened: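 Serum drawn within 2.5 h before dosing and at 120, 180 and 240 min and 6, 8 and 12 h after a single 20 μg/80 μL s.c. dose. Total calcium measured photometrically via the NM-BAPTA complex under alkaline conditions (LLOQ 0.8 mg/dl). Values albumin-corrected as Ca (mmol/L) + ((40 − ALB (g/L)) × 0.02). AUC0-tlast, Cmax and tmax calculated.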

[2] = Comparative single-dose PK of teriparatide; assay type: in vivo, human; details: for tlast / Cmax / tmax / AUC0-tlast: single 20 μg/80 μL s.c. dose, N = 51; for tlast: AM ± SD; for Cmax: ELISA; for Cmax / AUC0-tlast: GM (GCV%); for tmax: Median (Minimum, Maximum); for AUC0-tlast: abdomen, PTH(1-34) ELISA
Procedure, shortened: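 Randomised, double-blind, two-period, two-sequence cross-over in healthy women aged 18–55 y (BMI 18.5–27.0 kg/m2). Single 20 μg/80 μL s.c. abdominal injection of test or reference teriparatide at hour 0, with a 24 h washout. Plasma sampled pre-dose and at 10–240 min. High-sensitivity human PTH(1-34) ELISA. Non-compartmental parameters; ANOVA on ln values; geometric mean test/reference ratios with 94.12% CI (α 0.0294, two-stage design).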

[3] = Safety: treatment emergent adverse events in healthy women; assay type: in vivo, human; details: single 20 μg s.c.; for TEAE: General disorders and administration site conditions: number of subjects (%)
Procedure, shortened: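 Healthy women received single 20 μg/80 μL s.c. injections in each cross-over period. Monitoring covered physical examinations, vital signs, ECGs, pulse oximetry, adverse events, injection-site reactions and clinical laboratory tests. Adverse events in the washout were assigned to the preceding treatment. Results were summarised per treatment arm as subject counts; Fisher's exact test.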

[4] = after at least 12 months of treatment, 20 μg daily s.c. doses; cited from earlier work
[5] = RGB-10/reference, two-stage design
[6] = RGB-10/reference, two-stage design, acceptance range 80.00–125.00%
[7] = geometric mean ratio = 100 * (RGB-10/reference)
[8] = geometric least-squares mean from ANOVA, single 20 μg s.c., healthy women

teriparatide [RGB-10]
95% CIs of the GMR of corrected calcium ([1]; RGB-10/reference): 99–101%
GMR of serum calcium AUC ([1]; RGB-10/reference): 99.93%
GMR of serum calcium Cmax ([1]; RGB-10/reference): 99.87%
median difference of serum calcium tmax ([1]; RGB-10 versus reference): 0.001
Serum-corrected calcium Cmax, mean [1]: 2.35 mmol/L
Serum-corrected calcium tmax, mean [1]: 5.21 h
Serum-corrected calcium AUC0-tlast, geom. mean [1]: 27.59 mmol·h/L
Serum-corrected calcium Cmax, geom. mean [1]: 2.35 mmol/L
Serum-corrected calcium AUC0-tlast, median [1]: 27.56 mmol·h/L
Serum-corrected calcium Cmax, median [1]: 2.34 mmol/L
Serum-corrected calcium tmax, median [1]: 6.00 h
bioequivalence conclusion ([2]; 94.12% CIs of GMRs of AUC0-tlast and Cmax within 80–125%): bioequivalent
94.12% CI of GMR, AUC0-inf [2, 5]: 83.75–96.33%
94.12% CI of GMR, t1/2 [2, 5]: 83.28–100.29%
94.12% CI of GMR, AUC0-tlast [2, 6]: 85.20–98.60%
94.12% CI of GMR, Cmax [2, 6]: 85.51–99.52%
extent, total extent and peak teriparatide exposure (AUC0-tlast, AUC0-inf, Cmax) lower than for the reference ([2]; based on GMR, plasma): 8 to 10%
GMR% AUC0-inf [2, 7]: 89.82%
GMR% AUC0-tlast [2, 7]: 91.66%
GMR% Cmax [2, 7]: 92.25%
GMR% t1/2 [2, 7]: 91.39%
tlast ([2]; healthy women): 2.49 ± 0.729 h
Cmax ([2]; healthy women): 82.4 (40.1%) pg/mL
tmax ([2]; healthy women): 0.334 (0.166, 0.585) h
AUC0-tlast ([2]; healthy women): 91.8 (40.9%) pg*h/mL
half-life shorter than for the reference ([2]; in vivo): 9%
mean CL/F higher than for the reference product ([2]; in vivo): approximately 13%
mean Vz/F compared with the reference ([2]; in vivo): similar
TEAE: General disorders and administration site conditions [3]: 13 (24%)
serious adverse events (SAEs) [3]: no SAEs observed

teriparatide [Reference, reference compound]
Serum-corrected calcium Cmax, mean [1]: 2.35 mmol/L
Serum-corrected calcium tmax, mean [1]: 5.03 h
Serum-corrected calcium AUC0-tlast, geom. mean [1]: 27.61 mmol·h/L
Serum-corrected calcium Cmax, geom. mean [1]: 2.35 mmol/L
Serum-corrected calcium AUC0-tlast, median [1]: 27.56 mmol·h/L
Serum-corrected calcium Cmax, median [1]: 2.34 mmol/L
Serum-corrected calcium tmax, median [1]: 6.00 h
AUC0-inf, geometric LSM [2, 8]: 115.66 pg·h/mL
AUC0-tlast, geometric LSM [2, 8]: 100.86 pg·h/mL
Cmax, geometric LSM [2, 8]: 90.18 pg/mL
t1/2, geometric LSM [2, 8]: 43.2 min
tlast ([2]; healthy women): 2.58 ± 0.707 h
Cmax ([2]; healthy women): 89.2 (37.1%) pg/mL
tmax ([2]; healthy women): 0.417 (0.167, 0.667) h
AUC0-tlast ([2]; healthy women): 99.0 (35.0%) pg*h/mL
TEAE: General disorders and administration site conditions [3]: 8 (15%)
patients with anti-teriparatide antibodies [4]: 2.8%
